Results from ChEMBL document CHEMBL4480426, “Novel multi-target directed ligands based on annelated xanthine scaffold with aromatic substituents acting on adenosine receptor and monoamine oxidase B. Synthesis, in vitro and in silico studies” (Bioorg Med Chem, 2019).

Legend:
[1] = biological target: T1, Amine oxidase [flavin-containing] B (Homo sapiens, UniProt P27338); assay: Inhibition of recombinant human MAOB expressed in baculovirus infected BTI insect cells using p-tyramine as substrate preincubated for 30 mins followed by substrate addition and measured over 45 mins by horseradish peroxidase-Amplex Red-coupled fluorometric assay
T1 sequence (P27338 whole entry): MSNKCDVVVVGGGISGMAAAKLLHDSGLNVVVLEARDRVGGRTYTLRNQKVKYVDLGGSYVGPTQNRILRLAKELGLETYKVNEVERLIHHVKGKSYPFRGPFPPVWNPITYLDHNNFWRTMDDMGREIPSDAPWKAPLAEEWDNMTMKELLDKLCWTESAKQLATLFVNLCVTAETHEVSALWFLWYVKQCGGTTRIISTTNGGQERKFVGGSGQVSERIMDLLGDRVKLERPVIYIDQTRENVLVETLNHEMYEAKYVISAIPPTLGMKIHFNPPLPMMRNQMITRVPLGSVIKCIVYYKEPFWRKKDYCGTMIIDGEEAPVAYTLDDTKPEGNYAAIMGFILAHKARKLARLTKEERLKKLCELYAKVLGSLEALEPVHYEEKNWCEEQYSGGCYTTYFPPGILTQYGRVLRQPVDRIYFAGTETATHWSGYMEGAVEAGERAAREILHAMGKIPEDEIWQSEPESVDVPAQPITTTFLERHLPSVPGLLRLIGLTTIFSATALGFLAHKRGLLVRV
Summary of the method: (§1)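 Human recombinant MAO-A or MAO-B enzyme. Activity detected fluorometrically with the Amplex Red monoamine oxidase assay.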

[2] = biological target: T2, Adenosine receptor A3 (Homo sapiens) (UniProt P0DMS8); assay: Displacement of [3H]PSB11 from recombinant human adenosine A3 receptor expressed in CHO cells at 1 uM relative to control; assay type: cell-based
T2 sequence (whole entry): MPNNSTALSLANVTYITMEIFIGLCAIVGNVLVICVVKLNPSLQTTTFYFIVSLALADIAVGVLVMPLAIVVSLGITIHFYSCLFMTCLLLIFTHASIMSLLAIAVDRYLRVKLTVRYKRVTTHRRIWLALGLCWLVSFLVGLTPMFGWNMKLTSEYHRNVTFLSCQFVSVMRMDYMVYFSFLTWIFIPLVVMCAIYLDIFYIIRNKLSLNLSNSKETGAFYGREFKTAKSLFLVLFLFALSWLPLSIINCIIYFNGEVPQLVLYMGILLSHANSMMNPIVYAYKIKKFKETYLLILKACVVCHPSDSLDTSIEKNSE
Summary of the method: (§2)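 Purchased membranes of CHO cells expressing human A1 ([3H]CCPA) or human A3 ([3H]PSB-11). A single high compound concentration is screened first; for potent compounds, full inhibition curves spanning 3 orders of magnitude. At least three independent experiments.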

[3] = biological target: T3, Amine oxidase [flavin-containing] A (Homo sapiens, UniProt P21397); assay: Inhibition of recombinant human MAOA expressed in baculovirus infected BTI insect cells using p-tyramine as substrate preincubated for 30 mins followed by substrate addition and measured over 45 mins by horseradish peroxidase-Amplex Red-coupled fluorometric assay; summary of the method: as §1
T3 sequence (P21397 whole entry): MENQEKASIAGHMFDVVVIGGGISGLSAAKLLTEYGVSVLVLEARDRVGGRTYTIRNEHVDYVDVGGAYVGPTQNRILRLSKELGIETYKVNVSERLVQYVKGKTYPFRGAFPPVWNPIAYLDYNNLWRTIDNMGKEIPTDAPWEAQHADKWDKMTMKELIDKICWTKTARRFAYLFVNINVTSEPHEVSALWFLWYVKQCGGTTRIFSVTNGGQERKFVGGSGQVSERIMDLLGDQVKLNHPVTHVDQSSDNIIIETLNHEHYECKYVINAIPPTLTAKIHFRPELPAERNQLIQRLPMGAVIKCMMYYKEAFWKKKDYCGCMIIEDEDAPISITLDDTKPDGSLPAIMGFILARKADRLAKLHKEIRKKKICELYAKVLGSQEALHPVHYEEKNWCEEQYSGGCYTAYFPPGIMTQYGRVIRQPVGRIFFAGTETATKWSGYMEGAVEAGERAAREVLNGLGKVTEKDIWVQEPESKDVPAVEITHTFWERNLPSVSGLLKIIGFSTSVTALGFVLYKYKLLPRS

Adenosine receptor A2b = biological target: T4, Adenosine receptor A2b (Homo sapiens, UniProt P29275); assay: Displacement of [3H]PSB603 from recombinant human adenosine A2b receptor expressed in HEK293 cells; assay type: cell-based
T4 sequence (P29275 whole entry): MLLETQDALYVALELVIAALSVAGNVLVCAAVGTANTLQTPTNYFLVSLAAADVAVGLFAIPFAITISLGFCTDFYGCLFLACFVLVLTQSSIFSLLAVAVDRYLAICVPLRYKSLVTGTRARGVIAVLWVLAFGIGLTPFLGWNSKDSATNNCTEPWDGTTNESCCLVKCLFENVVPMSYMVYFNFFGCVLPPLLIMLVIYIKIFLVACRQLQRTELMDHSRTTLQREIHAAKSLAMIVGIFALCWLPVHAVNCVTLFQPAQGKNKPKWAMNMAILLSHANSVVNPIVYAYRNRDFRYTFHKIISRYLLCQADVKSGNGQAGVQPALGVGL

[4] = biological target: T5, Adenosine receptor A2b (Homo sapiens) (UniProt P29275); assay: Displacement of [3H]PSB603 from recombinant human adenosine A2b receptor expressed in HEK293 cells at 1 uM relative to control; assay type: cell-based
T5 sequence (whole entry): T4 sequence (P29275 whole entry)
Summary of the method: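 Purchased membranes of HEK cells expressing human A2A ([3H]MSX-2) or human A2B ([3H]PSB-603). A single high compound concentration is screened first; for potent compounds, full inhibition curves spanning 3 orders of magnitude. At least three independent experiments.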

[5] = biological target: T6, Adenosine receptor A1 (Homo sapiens) (UniProt P30542); assay: Displacement of [3H]CCPA from recombinant human adenosine A1 receptor expressed in CHO cells at 1 uM relative to control; assay type: cell-based; summary of the method: as §2
T6 sequence (whole entry): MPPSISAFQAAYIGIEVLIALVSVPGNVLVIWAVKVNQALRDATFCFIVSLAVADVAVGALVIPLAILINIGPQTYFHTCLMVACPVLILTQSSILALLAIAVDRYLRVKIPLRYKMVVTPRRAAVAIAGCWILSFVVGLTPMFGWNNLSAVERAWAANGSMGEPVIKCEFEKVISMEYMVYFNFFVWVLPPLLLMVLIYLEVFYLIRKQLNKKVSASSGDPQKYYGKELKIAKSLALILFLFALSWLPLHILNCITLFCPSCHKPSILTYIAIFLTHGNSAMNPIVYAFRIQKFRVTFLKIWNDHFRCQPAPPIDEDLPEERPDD

Adenosine receptor A1 [6] = biological target: T7, Adenosine receptor A1 (Homo sapiens, UniProt P30542); assay: Displacement of [3H]CCPA from recombinant human adenosine A1 receptor expressed in CHO cells; assay type: cell-based
T7 sequence (P30542 whole entry): T6 sequence (whole entry)

Adenosine receptor A3 = biological target: T8, Adenosine receptor A3 (Homo sapiens, UniProt P0DMS8); assay: Displacement of [3H]PSB11 from recombinant human adenosine A3 receptor expressed in CHO cells; assay type: cell-based
T8 sequence (P0DMS8 whole entry): T2 sequence (whole entry)

[7] = biological target: T3, Amine oxidase [flavin-containing] A; assay: Inhibition of recombinant human MAOA expressed in baculovirus infected BTI insect cells at 1 to 100 uM using p-tyramine as substrate preincubated for 30 mins followed by substrate addition and measured over 45 mins by horseradish peroxidase-Amplex Red-coupled fluorometric assay relative to control; details: 0.75 h; summary of the method: as §1
Adenosine receptor A2a = Adenosine receptor A2a (Homo sapiens, UniProt P29274); assay: Displacement of [3H]MSX2 from recombinant human adenosine A2a receptor expressed in HEK293 cells; assay type: cell-based
Adenosine receptor A2a, sequence (P29274 whole entry): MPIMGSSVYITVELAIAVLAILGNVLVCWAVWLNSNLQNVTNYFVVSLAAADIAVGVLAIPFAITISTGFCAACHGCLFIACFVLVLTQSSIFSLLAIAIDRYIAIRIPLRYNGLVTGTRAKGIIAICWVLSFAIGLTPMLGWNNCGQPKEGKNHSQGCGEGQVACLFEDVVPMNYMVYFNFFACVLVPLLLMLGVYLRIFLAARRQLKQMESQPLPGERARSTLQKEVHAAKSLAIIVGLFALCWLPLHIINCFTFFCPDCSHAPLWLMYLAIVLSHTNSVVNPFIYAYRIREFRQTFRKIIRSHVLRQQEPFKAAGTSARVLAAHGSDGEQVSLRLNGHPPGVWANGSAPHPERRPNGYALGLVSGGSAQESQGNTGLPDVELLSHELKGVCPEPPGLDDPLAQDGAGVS

[8] = biological target: T1, Amine oxidase [flavin-containing] B; assay: Inhibition of recombinant human MAOB expressed in baculovirus infected BTI insect cells at 1 to 100 uM using p-tyramine as substrate preincubated for 30 mins followed by substrate addition and measured over 45 mins by horseradish peroxidase-Amplex Red-coupled fluorometric assay relative to control; details: 0.75 h; summary of the method: as §1
Adenosine receptor A1 [9] = biological target: T9, Adenosine receptor A1 (Rattus norvegicus, UniProt P25099); assay: Displacement of [3H]CCPA from adenosine A1 receptor in rat brain cortical membranes; assay type: cell membranes
T9 sequence (P25099 whole entry): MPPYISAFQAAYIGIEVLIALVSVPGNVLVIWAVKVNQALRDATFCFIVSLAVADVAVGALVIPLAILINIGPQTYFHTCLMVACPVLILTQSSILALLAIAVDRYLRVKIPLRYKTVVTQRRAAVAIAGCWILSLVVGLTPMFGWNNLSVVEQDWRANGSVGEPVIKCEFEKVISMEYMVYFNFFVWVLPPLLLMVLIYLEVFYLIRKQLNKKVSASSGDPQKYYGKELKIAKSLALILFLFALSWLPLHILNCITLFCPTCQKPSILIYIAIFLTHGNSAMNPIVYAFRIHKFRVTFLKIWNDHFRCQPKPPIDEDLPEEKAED

SMILES | IC50 [1] [nM] | inhibition [2] [%] | IC50 [3] [nM] | Ki (Adenosine receptor A2b) [nM] | inhibition [4] [%] | inhibition [5] [%] | Ki (Adenosine receptor A1 [6]) [nM] | Ki (Adenosine receptor A3) [nM] | inhibition (INH) [7] [%] | Ki (Adenosine receptor A2a) [nM] | inhibition (INH) [8] [%] | Ki (Adenosine receptor A1 [9]) [nM]
COc1ccccc1CN1CCCCn2c1nc1c2c(=O)n(C)c(=O)n1C | 1920 | 19 | > 1000 | > 1000 | 16 | 13 | > 1000 | > 1000 | 2 | 959 | – | –
COc1ccccc1CN1CCn2c1nc1c2c(=O)n(C)c(=O)n1C | 111000 | 15 | > 1000 | > 1000 | 3 | 30 | > 1000 | > 1000 | 7 | 784 | – | –
Cn1c(=O)c2c(nc3n2CCCCN3Cc2ccccc2Br)n(C)c1=O | 275 | 42 | > 1000 | > 1000 | 43 | 21 | > 1000 | > 1000 | 3 | 767 | – | –
Cn1c(=O)c2c(nc3n2CCCN3Cc2cccs2)n(C)c1=O | > 1000 | – | – | > 1000 | – | – | – | > 1000 | – | 2020 | 20 | 2650
Cn1c(=O)c2c(nc3n2CCCCN3Cc2ccc(F)c(Br)c2)n(C)c1=O | 171 | 20 | > 1000 | > 1000 | 43 | 23 | > 1000 | > 1000 | -6 | > 1000 | – | –
Cn1c(=O)c2c(nc3n2CCCCN3Cc2ccccc2Cl)n(C)c1=O | 343 | 15 | > 1000 | > 1000 | 41 | 10 | > 1000 | > 1000 | 4 | 881 | – | –
Cn1c(=O)c2c(nc3n2CCN3Cc2ccccc2Br)n(C)c1=O | 991 | 37 | > 1000 | > 1000 | 21 | 24 | > 1000 | > 1000 | 13 | 887 | – | –
Cn1c(=O)c2c(nc3n2CCCN3Cc2cc(F)c(F)c(F)c2)n(C)c1=O | > 1000 | – | – | > 1000 | – | – | – | > 1000 | – | > 1000 | 24 | > 1000
Cn1c(=O)c2c(nc3n2CCCCN3Cc2ccc(Cl)cc2Cl)n(C)c1=O | 282 | 31 | > 1000 | > 1000 | 5 | 16 | > 1000 | > 1000 | -2 | 1580 | – | –
Cn1c(=O)c2c(nc3n2CCCCN3Cc2ccc(Cl)cc2)n(C)c1=O | 364 | 10 | > 1000 | > 1000 | 13 | 13 | > 1000 | > 1000 | 6 | > 1000 | – | –
Cn1c(=O)c2c(nc3n2CCCN3CCc2ccncc2)n(C)c1=O | > 1000 | – | – | > 1000 | – | – | – | > 1000 | – | > 1000 | 4 | > 1000
Cn1c(=O)c2c(nc3n2CCCN3CCc2cccnc2)n(C)c1=O | > 1000 | – | – | > 1000 | – | – | – | > 1000 | – | 3040 | 1 | > 1000
